Assay results: ChEMBL document CHEMBL4251617, “Synthesis and anticancer activity of novel water soluble benzimidazole carbamates” (Eur J Med Chem, 2018)
Values after ≈ are worked out from the molar mass of the structure shown. Active and inactive are the calls of the source. The rule behind the calls is not given here.

What was measured:
A549/TR = assay: Cytotoxicity against human A549/TR cells assessed as reduction in cell viability after 72 hrs by MTT assay; assay type: functional, cell-based
Method in brief: (§1)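 Cells seeded per well at 5 X 10^3 (PC3MLN4, A549, Calu1, H157, A549-TR), 6 X 10^3 (PC3) or 8 X 10^3 (SKOV3). SKOV3 grown in McCoy's 5A, others in RPMI-1640, 10% FBS. Next day 2X drug added, 3.2 nM-50 µM five-fold dilutions, 72 hr.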

[1] = Cytotoxicity against human PC3MLN4 cells assessed as cell viability at 10 uM after 72 hrs by MTT assay relative to control; assay type: functional; conditions: read-out: Activity
[2] = Cytotoxicity against human PC3MLN4 cells assessed as cell viability at 1 uM after 72 hrs by MTT assay relative to control; assay type: functional; conditions: read-out: Activity
PC-3 [3] = assay: Cytotoxicity against human PC3 cells assessed as cell viability at 10 uM after 72 hrs by MTT assay relative to control; assay type: functional; conditions: PC-3, 72 h, read-out: Activity
PC-3 [4] = assay: Cytotoxicity against human PC3 cells assessed as cell viability at 1 uM after 72 hrs by MTT assay relative to control; assay type: functional; conditions: PC-3, 72 h, read-out: Activity
A549 [5] = assay: Cytotoxicity against human A549 cells assessed as cell viability at 10 uM after 72 hrs by MTT assay relative to control; assay type: functional; conditions: A549, 72 h, read-out: Activity
A549 [6] = assay: Cytotoxicity against human A549 cells assessed as cell viability at 1 uM after 72 hrs by MTT assay relative to control; assay type: functional; conditions: A549, 72 h, read-out: Activity
Homo sapiens [7] = organism: Homo sapiens; assay: Upregulation of Cyclin-B1 protein expression in human PC3MLN4 cells at 1 uM after 24 hrs by Western blot method; assay type: functional, cell-based
Method in brief: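 PC3MLN4 cells were treated 24 hr and lysed in 50 mM Tris pH 7.5, 150 mM NaCl, 10 mM NaF, 0.5% NP40 with protease inhibitors. Equal protein (BCA) was run on SDS-PAGE and transferred to nitrocellulose, then blocked in 5% milk/TBST. Blots were probed for cyclin B1 with GAPDH as loading control, using HRP secondary and ECL.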

Homo sapiens [8] = organism: Homo sapiens; assay: Disruption of microtubule dynamics in human PC3MLN4 cells at 1 uM after 48 hrs by immunofluorescence microscopic method; assay type: cell-based
Method in brief: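 PC3MLN4 cells on coverslips were treated 48 hr at 1 µM. They were fixed in 4% PFA 15 min and permeabilized in 0.2% Triton X-100 8 min. Blocking was 2% goat serum/2% BSA 1 hr. Anti-α-tubulin 1:200 for 1 hr was followed by Alexa Fluor 488 secondary 1:400 for 45 min, with DAPI 500 nM counterstain and imaging at 100X and 200X.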

[9] = Cytotoxicity against human PC3MLN4 cells assessed as reduction in cell viability after 48 hrs by cyquant reagent based fluorescence spectrometric assay; assay type: functional
Method in brief: (§2)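 3 X 10^5 cells per well seeded overnight, then exposed 48 hr. Cells harvested, washed, frozen at -80 °C overnight, thawed, and CyQuant reagent added with fluorescence read at 485 nm. Survival as % of vehicle-treated cells. EC50 (50% survival reduction) by median-dose effect analysis.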

PC-3M = assay: Cytotoxicity against human PC3M cells assessed as reduction in cell viability after 48 hrs by cyquant reagent based fluorescence spectrometric assay; assay type: functional; method in brief: as §2
[10] = Selectivity ratio of EC50 for cytotoxicity against human PC3M cells to EC50 for cytotoxicity against human PC3MLN4 cells; assay type: functional
Mus musculus = assay: Toxicity in nude mouse xenografted with human PC3MLN4 cells assessed as reduction in body weight at 30 mg/kg, ip administered every other day 3 times per week for 2 weeks measured 3 times per week during compound dosing relative to control; assay type: organism-based; parameters: scale not given: the % may be the effect or the level left; conditions: in vivo, 336 h
Method in brief: (§3)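 PC3MLN4 cells (1 X 10^6) in growth factor reduced Matrigel/HBSS injected subcutaneously between the scapulae of athymic nude mice. Dosing began day 13 at tumor volume about 35 mm3. Randomized groups of 4-5 mice got 30 mg/kg IP in 5% DMSO/HBSS, or vehicle alone. Tumor (calipers) and body weight measured on dosing days and 3 days after last dose. Mean ± SEM, t-test.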

NCI-H157 = assay: Cytotoxicity against human NCI-H157 cells assessed as reduction in cell viability after 72 hrs by MTT assay; assay type: functional, cell-based; conditions: NCI-H157, 72 h; method in brief: as §1
Calu-1 = assay: Cytotoxicity against human Calu1 cells assessed as reduction in cell viability after 72 hrs by MTT assay; assay type: functional, cell-based; conditions: Calu-1, 72 h; method in brief: as §1
A549 [11] = assay: Cytotoxicity against human A549 cells assessed as reduction in cell viability after 72 hrs by MTT assay; assay type: functional, cell-based; conditions: A549, 72 h; method in brief: as §1
PC-3 [12] = assay: Cytotoxicity against human PC3 cells assessed as reduction in cell viability after 72 hrs by MTT assay; assay type: functional, cell-based; conditions: PC-3, 72 h; method in brief: as §1
[13] = Cytotoxicity against human PC3MLN4 cells assessed as reduction in cell viability after 72 hrs by MTT assay; assay type: functional, cell-based; method in brief: as §1
SK-OV-3 = assay: Cytotoxicity against human SKOV3 cells assessed as reduction in cell viability after 72 hrs by MTT assay; assay type: functional, cell-based; conditions: SK-OV-3, 72 h; method in brief: as §1
Homo sapiens [14] = organism: Homo sapiens; assay: Cell cycle arrest in human PC3MLN4 cells assessed as accumulation at G2/M phase at 1 uM after 24 hrs by propidium iodide staining based flow cytometry; assay type: functional
Method in brief: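 PC3MLN4 cells seeded 3 X 10^5/well, next day treated 24 hr at 1 µM, nocodazole 1 µM as control. Floating and adherent cells pooled, fixed in cold 70% ethanol 30 min, then PI plus RNase A for 30 min. 15 X 10^3 cells acquired by FACS. G1/S/G2 fractions from Dean-Jett-Fox fit.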

[15] = Antitumor activity against human PC3MLN4 cells xenografted in nude mouse assessed as reduction in tumor volume at 30 mg/kg, ip administered every other day 3 times per week for 2 weeks; assay type: functional; method in brief: as §3
[16] = Kinetic solubility in pH 7.4 PBS buffer sonicated for 30 mins by HPLC-UV method
physchem = conditions: PBS buffer, pH 7.4

Row | Compound | viability at 10 µM [1] | viability at 1 µM [2] | viability at 10 µM (PC-3 [3]) | viability at 1 µM (PC-3 [4]) | viability at 10 µM (A549 [5]) | viability at 1 µM (A549 [6]) | other results
1 | CC(=O)O[C@H]1C(=O)[C@@]2(C)[C@H]([C@H](OC(=O)c3ccccc3)[C@]3(O)C[C@H](OC(=O)[C@H](O)[C@@H](NC(=O)c4ccccc4)c4ccccc4)C(C)=C1C3(C)C)[C@]1(OC(C)=O)CO[C@@H]1C[C@@H]2O [PACLITAXEL] |  |  |  |  |  |  | EC50 (A549/TR): 10300 nM
2 | CCCSc1ccc2[nH]c(NC(=O)OCC3(C)COC3)nc2c1 | 89.7% | 87.6% | 79.2% | 87.2% | 87.6% | 83.1% | 
3 | COC(=O)Nc1nc2cc(Oc3cccc(N4CCN(C)CC4)n3)ccc2[nH]1 | 74% | 83% | 52.1% | 98.1% | 72.6% | 87.8% | 
4 | COC(=O)Nc1nc2cc(C(=O)c3cccs3)ccc2[nH]1 |  |  |  |  |  |  | Activity (Homo sapiens [7]): Active; Activity (Homo sapiens [8]): Active
5 | CN(C)CCOC(=O)Nc1nc2cc(Sc3ccccc3)ccc2[nH]1 | 36.6% | 98.1% | 35% | 88.9% | 39.2% | 91.8% | 
6 | CN(C)CCOC(=O)Nc1nc2cc(C(=O)c3ccc(F)cc3)ccc2[nH]1 | 97.2% | 84.6% | 90.9% | 91.2% | 80.4% | 89.4% | 
7 | COC(=O)Nc1nc2cc(C(=O)c3ccc(F)cc3)ccc2[nH]1 [FLUBENDAZOLE] |  |  |  |  |  |  | EC50 [9]: 670 nM; EC50 (PC-3M): 1430 nM; Ratio EC50 [10]: 2
8 | CN(C)CCCOC(=O)Nc1nc2cc(C(=O)c3ccc(F)cc3)ccc2[nH]1 | 91% | 87.3% | 86.5% | 105% | 88.1% | 85.4% | 
9 | COC(=O)Nc1nc2cc(Oc3cccc(N4CCN(C)CC4)c3)ccc2[nH]1 | 33.4% | 86.3% | 32.2% | 73.1% | 47.5% | 77% | 
10 | CN(C)CCOC(=O)Nc1nc2cc(C(=O)c3ccccc3)ccc2[nH]1 | 98.8% | 101% | 92.6% | 97.3% | 89.6% | 94.4% | 
11 | COC(=O)Nc1nc2ccc(C(=O)c3ccccc3)cc2[nH]1 [MEBENDAZOLE] |  |  |  |  |  |  | Activity (Mus musculus): 5%
12 | COC(=O)Nc1nc2cc(C(=O)c3ccccc3)ccc2[nH]1 [MEBENDAZOLE] | 24.9% | 53.9% | 35.8% | 63.4% | 50.8% | 61.5% | EC50 [9]: 700 nM; EC50 (PC-3M): 1210 nM; EC50 (NCI-H157): 3500 nM; EC50 (Calu-1): 1100 nM; EC50 (A549 [11]): 900 nM; EC50 (PC-3 [12]): 1100 nM; EC50 [13]: 500 nM; EC50 (SK-OV-3): 500 nM; EC50 (A549/TR): 1700 nM; Activity (Homo sapiens [14]): inactive; Activity (Homo sapiens [8]): Active; T/C [15]: 0.31
13 | CCCSc1ccc2[nH]c(NC(=O)OC)nc2c1 [ALBENDAZOLE] |  |  |  |  |  |  | EC50 [9]: 580 nM; EC50 (PC-3M): 1150 nM; Ratio EC50 [10]: 2
14 | CCCSc1ccc2[nH]c(NC(=O)OCCCN(C)C)nc2c1 | 88.6% | 86.7% | 78.2% | 95.5% | 89.9% | 83.8% | 
15 | COC(=O)Nc1nc2cc(C(=O)c3ccc(N(C)C4COC4)cc3)ccc2[nH]1 | 23.2% | 34.9% | 33.6% | 44.5% | 42.2% | 50.2% | EC50 (NCI-H157): 2400 nM; EC50 (Calu-1): 1600 nM; EC50 (A549 [11]): 1400 nM; EC50 (PC-3 [12]): 1600 nM; EC50 [13]: 900 nM; EC50 (SK-OV-3): 1000 nM; EC50 (A549/TR): 3800 nM; Activity (Homo sapiens [14]): Active; Activity (Homo sapiens [7]): Active; Activity (Homo sapiens [8]): Active; solubility kinetic at 0.5 h [16]: 253 µM (≈ 96.2 µg/mL); T/C [15]: 0.36; Activity (Mus musculus): Non-Toxic; solubility thermodynamic at 24 h (physchem): 361 µM (≈ 137 µg/mL)
16 | COC(=O)Nc1nc2cc(Sc3ccccc3)ccc2[nH]1 [FENBENDAZOLE] |  |  |  |  |  |  | EC50 [9]: 910 nM; EC50 (PC-3M): 2600 nM; Ratio EC50 [10]: 2
17 | O=C(Nc1nc2cc(Sc3ccccc3)ccc2[nH]1)OC1COC1 | 79.1% | 80.2% | 87.8% | 107% | 74.8% | 75% | 
18 | O=C(Nc1nc2cc(C(=O)c3ccccc3)ccc2[nH]1)OC1COC1 | 66.8% | 70.6% | 65.5% | 90.9% | 62% | 68% | 
19 | CCCSc1ccc2[nH]c(NC(=O)OCCN(C)C)nc2c1 | 42.8% | 92.7% | 37.9% | 82.5% | 51.8% | 75.5% | 
20 | COC(=O)Nc1nc2cc(C(=O)c3ccccc3N(C)C3COC3)ccc2[nH]1 | 38.4% | 100% | 54.8% | 101% | 46.8% | 99% | 
21 | CCCSc1ccc2[nH]c(NC(=O)OC3COC3)nc2c1 | 83.8% | 88.3% | 84.5% | 95.2% | 79.2% | 73.2% | 
